Experimental data taken from ChEMBL document CHEMBL1130205, “Potent noncovalent thrombin inhibitors that utilize the unique amino acid D-dicyclohexylalanine in the P3 position. Implications on oral bioavailability and antithrombotic efficacy” (J Med Chem, 1997).

Columns and labels:
[1] = (§1) log P values were determined by the standard partition method using octanol/pH 7.4 phosphate buffer; format: physicochemical
How it was run: (§2)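 Octanol/pH 7.4 phosphate buffer standard partition method.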

Prothrombin = Prothrombin (Homo sapiens, UniProt P00734); test: Inhibitory activity against human thrombin
Rattus norvegicus [2] = test: AUC (Area under curve) was determined after intravenous administration at a dose 2 mg/kg in rat.; format: ADME, organism-based, Plasma; set-up: dose 2 mg/kg, route intravenous; details: in vivo
Plasminogen = Plasminogen (Homo sapiens, UniProt P00747); test: Inhibitory activity against human serine protease (plasmin) (3.0*10e6)
Plasminogen, sequence (P00747 97-580 limits assumed): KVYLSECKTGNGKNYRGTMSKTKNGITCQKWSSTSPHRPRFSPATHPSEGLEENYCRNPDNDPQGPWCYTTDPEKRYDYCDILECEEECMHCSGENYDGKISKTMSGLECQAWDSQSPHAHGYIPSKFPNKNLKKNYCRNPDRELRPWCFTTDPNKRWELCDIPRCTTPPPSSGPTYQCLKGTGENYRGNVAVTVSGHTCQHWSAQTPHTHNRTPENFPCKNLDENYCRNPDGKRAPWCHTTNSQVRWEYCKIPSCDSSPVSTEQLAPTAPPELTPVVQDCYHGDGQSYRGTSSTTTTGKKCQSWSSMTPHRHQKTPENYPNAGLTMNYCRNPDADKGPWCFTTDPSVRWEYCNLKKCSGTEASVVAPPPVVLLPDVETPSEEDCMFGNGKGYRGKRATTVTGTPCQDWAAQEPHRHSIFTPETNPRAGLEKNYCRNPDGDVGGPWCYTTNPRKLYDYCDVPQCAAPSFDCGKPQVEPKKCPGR
Plasminogen, sequence (P00747 581-810 limits assumed): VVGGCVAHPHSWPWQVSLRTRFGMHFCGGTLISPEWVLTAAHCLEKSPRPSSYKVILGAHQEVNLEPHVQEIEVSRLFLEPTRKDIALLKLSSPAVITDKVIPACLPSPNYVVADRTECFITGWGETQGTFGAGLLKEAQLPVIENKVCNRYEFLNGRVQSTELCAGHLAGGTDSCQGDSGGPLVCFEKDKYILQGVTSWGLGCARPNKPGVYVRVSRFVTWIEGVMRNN

[3] = target: Tissue-type plasminogen activator (Homo sapiens, UniProt P00750); test: Inhibitory activity against human serine protease (TPA) (2.5*10e6*)
Tissue-type plasminogen activator, sequence (P00750 whole entry): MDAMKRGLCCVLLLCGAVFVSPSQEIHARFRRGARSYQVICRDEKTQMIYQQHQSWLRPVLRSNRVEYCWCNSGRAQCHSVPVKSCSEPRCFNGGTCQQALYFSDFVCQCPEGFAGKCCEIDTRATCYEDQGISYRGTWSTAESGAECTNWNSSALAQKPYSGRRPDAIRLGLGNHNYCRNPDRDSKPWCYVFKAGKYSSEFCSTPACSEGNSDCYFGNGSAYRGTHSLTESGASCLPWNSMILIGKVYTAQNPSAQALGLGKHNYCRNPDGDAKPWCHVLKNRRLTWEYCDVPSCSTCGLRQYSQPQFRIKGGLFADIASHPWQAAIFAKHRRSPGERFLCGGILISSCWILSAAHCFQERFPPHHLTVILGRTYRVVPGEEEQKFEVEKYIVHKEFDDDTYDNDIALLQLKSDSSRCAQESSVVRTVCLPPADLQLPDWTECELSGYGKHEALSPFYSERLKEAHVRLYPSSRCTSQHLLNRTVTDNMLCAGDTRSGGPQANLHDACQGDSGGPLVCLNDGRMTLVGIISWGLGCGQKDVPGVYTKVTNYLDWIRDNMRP

Serine protease 1 [4] = target: T1, Serine protease 1 (Homo sapiens, UniProt P07477); test: Inhibitory activity against human serine protease (Trypsin)(2143*)
T1 sequence (P07477 whole entry): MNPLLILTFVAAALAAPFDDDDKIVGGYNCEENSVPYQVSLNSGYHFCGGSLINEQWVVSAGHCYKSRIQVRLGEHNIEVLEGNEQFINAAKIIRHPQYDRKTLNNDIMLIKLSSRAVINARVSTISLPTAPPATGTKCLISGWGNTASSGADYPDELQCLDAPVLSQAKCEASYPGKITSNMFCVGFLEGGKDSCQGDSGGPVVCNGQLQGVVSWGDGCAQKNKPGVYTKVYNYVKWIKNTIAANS

Plasma kallikrein = Plasma kallikrein (Homo sapiens, UniProt P03952); test: Inhibitory activity against human serine protease (plasma Kallikrein) (89000*)
Plasma kallikrein, sequence (P03952 20-390 limits assumed): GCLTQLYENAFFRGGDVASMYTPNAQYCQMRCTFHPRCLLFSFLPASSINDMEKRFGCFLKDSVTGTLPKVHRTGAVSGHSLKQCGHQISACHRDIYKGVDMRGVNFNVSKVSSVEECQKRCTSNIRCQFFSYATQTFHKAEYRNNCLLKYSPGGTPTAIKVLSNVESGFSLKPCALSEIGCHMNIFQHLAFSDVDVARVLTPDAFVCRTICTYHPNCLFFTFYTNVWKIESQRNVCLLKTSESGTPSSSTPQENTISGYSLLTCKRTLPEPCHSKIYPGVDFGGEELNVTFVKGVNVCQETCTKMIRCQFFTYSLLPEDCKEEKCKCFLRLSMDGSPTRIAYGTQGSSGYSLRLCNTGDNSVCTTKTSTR
Plasma kallikrein, sequence (P03952 391-638 limits assumed): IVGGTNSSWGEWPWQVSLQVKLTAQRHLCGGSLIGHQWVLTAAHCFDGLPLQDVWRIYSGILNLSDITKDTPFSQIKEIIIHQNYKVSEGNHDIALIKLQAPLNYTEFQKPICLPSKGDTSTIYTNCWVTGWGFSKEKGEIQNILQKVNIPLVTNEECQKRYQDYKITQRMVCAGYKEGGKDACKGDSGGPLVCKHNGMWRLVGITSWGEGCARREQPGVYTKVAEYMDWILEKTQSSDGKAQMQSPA

[5] = The plasma clearance in rat.; format: ADME, organism-based; details: read-out: CI
How it was run: (§3)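 Cannulated rats (carotid artery; jugular vein for iv group) dosed 2 mg/kg iv (saline or 30% propylene glycol/saline) or 10 mg/kg po (0.1% methocel suspension). Blood sampled 1-360 min (iv) or 15-360 min (po), centrifuged, plasma extracted with acetonitrile and quantified by thrombin enzyme activity assay.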

[6] = The fraction of free compound available in plasma of human; format: ADME, cell-free; details: read-out: Funbound_plasma
Rattus norvegicus [7] = species: Rattus norvegicus; test: (§4) Number of occlusions was reported; format: functional
How it was run: (§5)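 Rat carotid artery FeCl3-induced thrombosis: inhibitor infused iv at 6 µg/kg/min for 120 min before FeCl3 insult (vehicle saline or 30% propylene glycol/saline); occlusions counted; plasma drug level at end of experiment. 2X APTT = plasma concentration (µM) doubling activated partial thromboplastin time, determined in rat plasma.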

Rattus norvegicus [8] = test: AUC (Area under curve) was determined after peroral administration at a dose 10 mg/kg in rat.; format: ADME, organism-based, Plasma; set-up: dose 10 mg/kg, route oral; details: in vivo, po
Coagulation factor X = Coagulation factor X (Homo sapiens, UniProt P00742); test: Inhibitory activity against human serine protease Coagulation factor X (1.7*10e6*)
Coagulation factor X, sequence (P00742 41-179 limits assumed): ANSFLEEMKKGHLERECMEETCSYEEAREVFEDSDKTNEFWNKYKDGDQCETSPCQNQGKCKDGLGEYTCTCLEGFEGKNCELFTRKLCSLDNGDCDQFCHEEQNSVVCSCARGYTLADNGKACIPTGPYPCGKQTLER
Coagulation factor X, sequence (P00742 235-488 limits assumed): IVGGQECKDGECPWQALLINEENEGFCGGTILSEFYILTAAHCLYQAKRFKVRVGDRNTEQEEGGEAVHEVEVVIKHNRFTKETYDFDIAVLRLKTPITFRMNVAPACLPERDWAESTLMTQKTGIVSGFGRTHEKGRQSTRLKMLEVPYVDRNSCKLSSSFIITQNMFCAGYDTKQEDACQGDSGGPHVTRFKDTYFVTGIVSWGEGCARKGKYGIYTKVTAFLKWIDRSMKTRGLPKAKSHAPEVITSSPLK

[9] = The fraction of free compound available in plasma of rat; format: ADME, cell-free; details: read-out: Funbound_plasma
[10] = The half life period in rat.; format: ADME, organism-based; details: in vivo; how it was run: as §3
[11] = Bioavailability in rat; format: ADME, organism-based; details: in vivo; how it was run: as §3
[12] = Partition coefficient (logP); format: physicochemical; details: octanol/water; how it was run: as §2
Serine protease 1 [13] = target: T1, Serine protease 1; test: Inhibitory activity against human trypsin
Canis familiaris [14] = test: AUC (Area under curve) was determined after peroral administration at a dose 5 mg/kg in dog; format: ADME, organism-based, Canis lupus familiaris, Plasma; set-up: dose 5 mg/kg, route oral; details: in vivo, po
How it was run: (§6)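 Two fasted male beagle dogs (10-12 kg), crossover design. Oral 5 mg/kg as 1% methocel suspension, blood from jugular vein at 0-480 min; iv 1 mg/kg bolus in 20% PEG/saline, blood at 0-480 min. Plasma frozen at -20 °C and assayed by HPLC.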

[15] = The plasma clearance in dog.; format: ADME, organism-based, Canis lupus familiaris; details: read-out: CI; how it was run: as §6
Rattus norvegicus [16] = test: Concentration required to double the activated partial thromboplastin time (2X APTT) in FeCl3 induced thrombosis in rat carotid artery at 6 micro g/kg/min dose by intravenous administration.; format: functional; how it was run: as §5
Canis familiaris [17] = test: AUC (Area under curve) was determined after intravenous administration at a dose 1 mg/kg in dog; format: ADME, organism-based, Canis lupus familiaris, Plasma; set-up: dose 1 mg/kg, route intravenous; details: in vivo; how it was run: as §6
[18] = as §1; format: physicochemical; how it was run: as §2; remark: listed apart in the source
[19] = Bioavailability in dog; format: ADME, organism-based, Canis lupus familiaris; details: in vivo; how it was run: as §6
[20] = The half life period by peroral administration in dog; format: ADME, organism-based, Canis lupus familiaris; details: in vivo, po; how it was run: as §6
[21] = The half life period by intravenous administration in dog; format: ADME, organism-based, Canis lupus familiaris; details: in vivo; how it was run: as §6
[22] = as §4; format: ADME; how it was run: as §5

| Compound | logD [1] | Ki (Prothrombin) | AUC (Rattus norvegicus [2]) | clearance [5] | No. of occlusions (Rattus norvegicus [7]) | AUC (Rattus norvegicus [8]) | fraction unbound [9] | half-life [10] | bioavailability [11] | further results |
| --- | --- | --- | --- | --- | --- | --- | --- | --- | --- | --- |
| NC1CCC(CNC(=O)[C@@H]2CCCN2C(=O)[C@H](N)C(C2CCCCC2)C2CCCCC2)CC1 (some centres not stated) | 0.794 | 0.056 nM | 3.3 µM·h | 6 mL/min/kg | 1 | 0.36 µM·h | 0.06 | 0.2 h | 2% | Ki (Plasminogen): 165 µM; Ki [3]: 137 µM; Ki (Serine protease 1 [4]): 0.12 µM; Ki (Plasma kallikrein): 5 µM; fraction unbound [6]: 0.02; Ki (Coagulation factor X): 95 µM |
| NC1CCC(CNC(=O)[C@@H]2CCCN2C(=O)[C@H](N)C(c2ccccc2)c2ccccc2)CC1 (some centres not stated) | – | – | – | – | – | – | – | – | – | logP [12]: -0.539; Ki (Serine protease 1 [13]): 0.094 µM |
| CC(C)(C)OC(=O)N[C@H](C(=O)N1CCC[C@H]1C(=O)NCC1CCC(N)CC1)C(C1CCCCC1)C1CCCCC1 (some centres not stated) | – | 3000 nM | – | – | – | – | – | – | – | – |
| NC1CCC(CNC(=O)[C@@H]2CCCN2C(=O)[C@@H](N)C(C2CCCCC2)C2CCCCC2)CC1 (some centres not stated) | – | 440 nM | – | – | – | – | – | – | – | – |
| CC(C)(C)OC(=O)N[C@@H](C(=O)N1CCC[C@H]1C(=O)NCC1CCC(N)CC1)C(C1CCCCC1)C1CCCCC1 (some centres not stated) | > 3.09 | 0.1 nM | 3.34 µM·h | 17.9 mL/min/kg | 4 | 6.86 µM·h | < 0.01 | 4.15 h | 41% | AUC (Canis familiaris [14]): 45.3 µM·h; clearance [15]: 6.06 mL/min/kg; Concentration (Rattus norvegicus [16]): 2.7 µM; AUC (Canis familiaris [17]): 90 µM·h; logD [18]: > 3.09; bioavailability [19]: 90%; half-life [20]: 7.13 h; half-life [21]: 3.27 h |
| CC1CNc2c(cccc2S(=O)(=O)N[C@@H](CCCNC(=N)N)C(=O)N2CCC(C)C[C@@H]2C(=O)O)C1 (single isomer, unassigned) [ARGATROBAN] | – | – | – | – | – | – | – | – | – | No. of occlusions [22]: 0 |
